Experimental findings from ChEMBL document CHEMBL4177770, “Discovery of MK-6169, a Potent Pan-Genotype Hepatitis C Virus NS5A Inhibitor with Optimized Activity against Common Resistance-Associated Substitutions” (J Med Chem, 2018) are described below.

The target in data set [1] is T1, Nonstructural protein 5A (Hepatitis C virus) (UniProt Q5L478).
T1 sequence (whole entry): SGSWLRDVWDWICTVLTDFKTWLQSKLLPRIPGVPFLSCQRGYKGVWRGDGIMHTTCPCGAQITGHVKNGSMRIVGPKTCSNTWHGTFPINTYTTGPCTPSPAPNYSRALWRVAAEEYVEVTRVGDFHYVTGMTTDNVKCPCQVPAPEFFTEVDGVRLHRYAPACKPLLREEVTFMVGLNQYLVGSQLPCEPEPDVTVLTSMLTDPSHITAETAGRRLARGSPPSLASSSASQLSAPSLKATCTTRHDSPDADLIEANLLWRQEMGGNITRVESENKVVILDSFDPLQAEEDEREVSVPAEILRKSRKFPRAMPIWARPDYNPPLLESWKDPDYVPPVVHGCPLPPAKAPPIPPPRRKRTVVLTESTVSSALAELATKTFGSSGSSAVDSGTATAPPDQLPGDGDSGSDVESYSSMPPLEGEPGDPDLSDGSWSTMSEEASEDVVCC
Kind of data set: Inhibition of NS5A L31M mutant in HCV genotype 1b infected in HuH7 replicon cells assessed as decrease in viral replication after 3 days by RT-PCR method. Type of data set: cell-based. Conditions: Hepatitis C virus subtype 1b.

Data set [2] has as its target T1, Nonstructural protein 5A (Hepatitis C virus). Kind of data set: Inhibition of NS5A R81S mutant in HCV genotype 1a infected in HuH7 replicon cells assessed as decrease in viral replication after 3 days by RT-PCR method. Type of data set: cell-based. Conditions: Hepatitis C virus subtype 1a.
For data set [3] the target is unchanged. Kind of data set: Inhibition of NS5A L31V mutant in HCV genotype 1b infected in HuH7 replicon cells assessed as decrease in viral replication after 3 days by RT-PCR method. Conditions: Hepatitis C virus subtype 1b. Type of data set: cell-based.
Data set [4] in a line: Resistance ratio of EC90 for NS5A F28Y mutant in HCV genotype 2a infected in HuH7 replicon cells to EC90 for NS5A in HCV genotype 1a infected in HuH7 replicon cells. Type of data set: cell-based.
The nature of data set [5]: Resistance ratio of EC90 for NS5A L31V mutant in HCV genotype 4a infected in HuH7 replicon cells to EC90 for NS5A in HCV genotype 1a infected in HuH7 replicon cells. The data set is classed as cell-based.
Data set [6] in a line: MRT in Wistar Han rat at 10 mg/kg, po by LC/MS method. Type of data set: ADME, organism-based. Conditions: in vivo. A digest of the protocol:
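Male Wistar Han rats, two per dosing group, dosed orally at 10 mg/kg in 10% TWEEN. Plasma was separated from collected blood by centrifugation and analysed by LC/MS.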

For data set [7], the system named is NS3 (Hepatitis C virus), A3EZJ3 [R155K,V36M]. The data set can be described thus: Inhibition of NS3 R155K/V36M double mutant in HCV genotype 1a infected in HuH7 replicon cells assessed as decrease in viral replication after 3 days by RT-PCR method. Type of data set: cell-based. Conditions: Hepatitis C virus subtype 1a.
The nature of data set [8]: AUC in Wistar Han rat at 300 mg/kg, po by LC/MS method. Type of data set: ADME, organism-based. The settings on record: in vivo. A digest of the protocol: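 Single rising oral dose study in fed male Wistar Han rats, dosed PO in 10% TWEEN at the indicated doses. Plasma was obtained by centrifuging the blood, and compound levels were determined by LC/MS.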
Data set [9] can be described thus: Resistance ratio of EC90 for NS5A A146S mutant in HCV genotype 2b infected in HuH7 replicon cells to EC90 for NS5A in HCV genotype 1a infected in HuH7 replicon cells. The data set is classed as cell-based.
The subject of data set [10] is T2, Nonstructural protein 5A (Hepatitis C virus), Q5L478 [Y93H].
T2 sequence (whole entry): T1 sequence (whole entry) with Y93H
Kind of data set: Inhibition of NS5A Y93H mutant in HCV genotype 1a infected in HuH7 replicon cells assessed as decrease in viral replication after 3 days by RT-PCR method. Conditions: Hepatitis C virus subtype 1a. Type of data set: cell-based.

The nature of data set [11]: AUC in Beagle dog at 5 mg/kg, po by LC/MS method. The data set is classed as ADME, organism-based, Canis lupus familiaris. Conditions: in vivo. In short, it runs like this:
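Beagle dogs, two animals per dosing group. Oral dose was given in 10% TWEEN. Blood was collected and spun to plasma, and plasma compound levels were measured by LC/MS.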

Data set [12] deals with T1, Nonstructural protein 5A (Hepatitis C virus). Kind of data set: Inhibition of NS5A L31V mutant in HCV genotype 3a infected in HuH7 replicon cells assessed as decrease in viral replication after 3 days by RT-PCR method. Type of data set: cell-based. The settings on record: Hepatitis C virus subtype 3a.
A short description of data set [13]: Clearance in Beagle dog at 1 mg/kg, iv by LC/MS method. Type of data set: ADME, organism-based, Canis lupus familiaris. Conditions: in vivo. A digest of the protocol: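 Beagle dogs, two animals per group, dosed IV at 1 mg/kg in 60% PEG200. Plasma was prepared from collected blood by centrifugation, and compound was quantified by LC/MS.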
Data set [14] deals with Hepatitis C virus subtype 1a. The data set can be described thus: Resistance ratio of EC90 for NS5A L31V mutant in HCV genotype 1a infected in HuH7 replicon cells to EC90 for NS5A in HCV genotype 1a infected in HuH7 replicon cells. Type of data set: cell-based.
Data set [15] in a line: Resistance ratio of EC90 for NS5A A30K mutant in HCV genotype 3a infected in HuH7 replicon cells to EC90 for NS5A in HCV genotype 1a infected in HuH7 replicon cells. The data set is classed as cell-based.
Data set [16] deals with T1, Nonstructural protein 5A (Hepatitis C virus). The data set can be described thus: Inhibition of NS5A M28K mutant in HCV genotype 1a infected in HuH7 replicon cells assessed as decrease in viral replication after 3 days by RT-PCR method. Type of data set: cell-based. The settings on record: Hepatitis C virus subtype 1a.
Data set [17] shares this target. Kind of data set: Inhibition of NS5A L31V mutant in HCV genotype 1a infected in HuH7 replicon cells assessed as decrease in viral replication after 3 days by RT-PCR method. Type of data set: cell-based. Conditions: Hepatitis C virus subtype 1a.
Data set [18] deals with NS3 (Hepatitis C virus), A3EZJ3 [R155K]. The data set can be described thus: Inhibition of NS3 R155K mutant in HCV genotype 1a infected in HuH7 replicon cells assessed as decrease in viral replication after 3 days by RT-PCR method. The data set is classed as cell-based. Conditions: Hepatitis C virus subtype 1a.
Data set [19] can be described thus: Resistance ratio of EC90 for NS5A in HCV genotype 4a infected in HuH7 replicon cells to EC90 for NS5A in HCV genotype 1a infected in HuH7 replicon cells. The data set is classed as cell-based.
Data set [20] can be described thus: Resistance ratio of EC90 for NS5A in HCV genotype 2a infected in HuH7 replicon cells to EC90 for NS5A in HCV genotype 1a infected in HuH7 replicon cells. The data set is classed as cell-based.
Data set [21] deals with T1, Nonstructural protein 5A (Hepatitis C virus). The data set can be described thus: Inhibition of NS5A A92P mutant in HCV genotype 1a infected in HuH7 replicon cells assessed as decrease in viral replication after 3 days by RT-PCR method. The data set is classed as cell-based. The settings on record: Hepatitis C virus subtype 1a.

Substitutions are numbered along the chain they refer to.

Regarding `COC(=O)N[C@H](C(=O)N1CCC[C@H]1c1ncc(-c2cc(F)c3c(c2)O[C@@H](c2ccc(C4CC4)s2)n2c-3cc3cc(-c4cnc([C@@H]5CCCN5C(=O)[C@@H](NC(=O)OC)[C@@H]5CCOC(C)(C)C5)[nH]4)ccc32)[nH]1)C(C)C`, the EC90 worked out at 1.6 pM in data set [1]; 0.33 pM in data set [2]; 5.8 pM in data set [3]; 2.5 pM in data set [7]; 0.033 nM in data set [10]; 3.2 nM in data set [12]. Also, the EC90 was found to be 0.42 nM in [16], 4.3 pM in data set [17], 1.9 pM in data set [18] and 0.14 pM in [21]. Besides, the Ratio in [4] was determined as 16; in data set [5], 2; in data set [9], 1; in data set [14], 1; in [15], 4; in data set [19], 2. Besides, in data set [20], the Ratio is < 1. Further, the MRT in [6] came out at 6.5 h. Also, the AUC in data set [8] amounted to 14.7 µM·h; in [11] it was 4.19 µM·h. Also, the clearance in [13] is 2.9 mL/min/kg.
